The text below walks through data of ChEMBL document CHEMBL1821703, “Anthraquinone derivatives induce G2/M cell cycle arrest and apoptosis in NTUB1 cells” (Bioorg Med Chem, 2011).

Active and inactive are the calls of the source. The calls are words filed in the database; no cut-off is given here.

Data set [1] concerns PC-3. Put plainly: Cytotoxicity against human PC3 cells after 72 hrs by MTT assay. The note with it: PC-3, 72 h, read-out: ED50 (the source's name). The data set is classed as functional. The gist of the method:
(§1)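 Cells seeded at 1000/well (NTUB1, PC3) or 5000/well (SV-HUC1), incubated overnight at 37 °C, then exposed to graded concentrations for 72 h. Compounds were made up in DMSO and diluted in medium to 0.1% DMSO. MTT (2 mg/mL in PBS) added for 3 h, formazan dissolved in DMSO, absorbance read at 540 nm. Viability expressed as % of control; IC50 by median-effect analysis.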
For orientation: Tetrazolium assays rely on reduction of a dye to a coloured formazan, in cell work by metabolically active cells.

A short description of data set [2]: Cytotoxicity against human NTUB1 cells after 72 hrs by MTT assay. Type of data set: functional. The note with it: NTUB1, 72 h, read-out: ED50 (the source's name). The gist of the method:
as §1

Data set [3] can be described thus: Cytotoxicity against human NTUB1 cells at >30 uM after 72 hrs by MTT assay. Type of data set: functional. The gist of the method:
as §1

Data set [4] relates to PC-3. Put plainly: Cytotoxicity against human PC3 cells at >50 uM after 72 hrs by MTT assay. Type of data set: functional. The gist of the method:
as §1

The test system of data set [5] is NTUB1. As to the kind of experiment: Induction of ROS production in human NTUB1 cells using H2DCFDA staining after 24 hrs by flow cytometry analysis. Type of data set: functional, cell-based. The gist of the method: (§2)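 NTUB1 cells treated 24 h with compounds, 20 µM cisplatin or 1 mM NAC. 10 µM H₂DCFDA added 30 min before harvest. Cells trypsinized, washed with PBS, and DCF green fluorescence read at once by FACScan flow cytometry through a 525-nm band-pass filter. Increase expressed with control set at 0%; three independent experiments.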

Data set [6] is described as follows: Cytotoxicity against human NTUB1 cells at >50 uM after 72 hrs by MTT assay. Type of data set: functional. The gist of the method: as §1
Data set [7] concerns NTUB1. Put plainly: Induction of morphological changes in human NTUB1 cells assessed as increase of tetraploid DNA level using DAPI staining at 20 uM after 24 hrs by immunofluorescence microscopic analysis. Type of data set: functional, cell-based. The essentials:
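3 × 10⁵ NTUB1 cells per 6-cm dish treated 24 h. Fixed in 2% formaldehyde/PBS for 20 min, then cold methanol (−20 °C) for 3 min. Stained with DAPI 1 h at room temperature in the dark and examined by fluorescence microscopy.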

Data set [8] is described as follows: Cell cycle arrest in human NTUB1 cells assessed as accumulation at S phase at 20 uM after 24 hrs using propidium iodide staining by flow cytometry analysis (reference value: 22.61%). Type of data set: functional, cell-based. The gist of the method:
(§3)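 3 × 10⁵ NTUB1 cells per 6-cm dish, treated 24 h (medium-only control). Cells then stained with 50 µg/mL propidium iodide plus 50 µg/mL RNase A in PBS, 30 min at room temperature. DNA content read by FACScan flow cytometry; sub-G1 content taken as apoptosis. Values are mean ± SD of four independent experiments.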
In general terms: In flow cytometry, cells or beads pass a laser one at a time.

The nature of data set [9]: Cell cycle arrest in human NTUB1 cells assessed as accumulation at sub-G1 phase at 20 uM after 24 hrs using propidium iodide staining by flow cytometry analysis (reference value: 1.96%). The data set is classed as functional, cell-based. The gist of the method: as §3
Data set [10] can be described thus: Cell cycle arrest in human NTUB1 cells assessed as accumulation at G1 phase at 10 uM after 24 hrs using propidium iodide staining by flow cytometry analysis (reference value: 56.06%). The data set is classed as functional, cell-based. The essentials:
as §3

The test system of data set [11] is NTUB1. As to the kind of experiment: Induction of down-regulation cyclin B1 expression in human NTUB1 cells at 10 uM after 24 hrs by Western blot analysis. Type of data set: functional, cell-based. The gist of the method:
(§4)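 NTUB1 cells exposed 24 h, trypsinized, and resuspended in PBS. Lysed by boiling twice for 10 min in 2× sample buffer, separated by SDS–PAGE, and semi-dry blotted to nitrocellulose. Membranes blocked in 5% skimmed milk in TBST, probed with primary antibodies overnight at 4 °C, then secondary antibody 1 h at room temperature. ECL chemiluminescence detection; GAPDH as internal control.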

Data set [12] can be described thus: Cytotoxicity against human NTUB1 cells assessed as cell viability at 10 uM after 72 hrs by MTT assay relative to control. Type of data set: functional. To be noted: NTUB1, 72 h, read-out: Activity. The gist of the method: as §1
The nature of data set [13]: Cell cycle arrest in human NTUB1 cells assessed as accumulation at sub-G1 phase at 10 uM after 24 hrs using propidium iodide staining by flow cytometry analysis (reference value: 1.96%). The data set is classed as functional, cell-based. The essentials: as §3
Data set [14] in a line: Cytotoxicity against human NTUB1 cells assessed as cell viability at 10 uM after 72 hrs by MTT assay relative to control in presence of 1 mM of NAC. Type of data set: functional. The gist of the method: (§5)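 NTUB1 cells seeded at 1000/well, incubated overnight, then exposed 72 h to 1 mM NAC alone or to compound with NAC. MTT added for 3 h, formazan dissolved in DMSO, absorbance read at 540 nm. Viability expressed relative to untreated control; mean ± SD (n = 3) from one experiment in triplicate.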

Data set [15] in a line: Cell cycle arrest in human NTUB1 cells assessed as accumulation at G2/M phase at 20 uM after 24 hrs using propidium iodide staining by flow cytometry analysis (reference value: 18.61%). The data set is classed as functional, cell-based. The gist of the method:
as §3

The test system of data set [16] is NTUB1. As to the kind of experiment: Increase of p53 protein expression in human NTUB1 cells at 10 to 20 uM after 24 hrs by Western blot analysis. Type of data set: functional, cell-based. The essentials:
as §4
In general terms: In western blotting, separated proteins are transferred to a membrane and probed.

Data set [17] relates to NTUB1. As to the kind of experiment: Induction of up-regulation p21 expression in human NTUB1 cells at 10 uM after 24 hrs by Western blot analysis. Type of data set: functional, cell-based. The essentials:
as §4

The nature of data set [18]: Cytotoxicity against human SV-HUC1 cells at 3 to 10 uM after 72 hrs by MTT assay. Type of data set: cell-based. To be noted: sv-huc1, 72 h. The gist of the method:
as §1

Data set [19] has as its system NTUB1. Put plainly: Induction of up-regulation cyclin B1 expression in human NTUB1 cells at 20 uM after 24 hrs by Western blot analysis. The data set is classed as functional, cell-based. The essentials: as §4
Data set [20] is described as follows: Cytotoxicity against human NTUB1 cells assessed as cell viability at 20 uM after 72 hrs by MTT assay relative to control. The note with it: NTUB1, 72 h, read-out: Activity. Type of data set: functional. The essentials: as §1
Data set [21] in a line: Cytotoxicity against human NTUB1 cells assessed as cell viability at 20 uM after 72 hrs by MTT assay relative to control in presence of 1 mM of NAC. Type of data set: functional. The gist of the method: as §5
For data set [22], the system named is NTUB1. Put plainly: Induction of ROS production in human NTUB1 cells using H2DCFDA staining at 20 uM after 24 hrs by flow cytometry analysis in presence of 1 mM of NAC. The data set is classed as functional, cell-based.
Data set [23] can be described thus: Decrease of Bax protein expression in human NTUB1 cells at 10 to 20 uM after 24 hrs by Western blot analysis. Type of data set: functional, cell-based. The gist of the method: as §4
Data set [24] is described as follows: Cell cycle arrest in human NTUB1 cells assessed as accumulation at G1 phase at 20 uM after 24 hrs using propidium iodide staining by flow cytometry analysis (reference value: 56.06%). Type of data set: functional, cell-based. The gist of the method: as §3
Data set [25] in a line: Cell cycle arrest in human NTUB1 cells assessed as accumulation at S phase at 10 uM after 24 hrs using propidium iodide staining by flow cytometry analysis (reference value: 22.61%). The data set is classed as functional, cell-based. The essentials:
as §3

Data set [26] has as its system NTUB1. As to the kind of experiment: Induction of up-regulation p21 expression in human NTUB1 cells at 20 uM after 24 hrs by Western blot analysis. The data set is classed as functional, cell-based. The essentials:
as §4

Data set [27] is described as follows: Cell cycle arrest in human NTUB1 cells assessed as accumulation at G2/M phase at 10 uM after 24 hrs using propidium iodide staining by flow cytometry analysis (reference value: 18.61%). The data set is classed as functional, cell-based. The gist of the method:
as §3

Data set [28] has as its system PC-3. As to the kind of experiment: Cytotoxicity against human PC3 cells at >30 uM after 72 hrs by MTT assay. The data set is classed as functional. The gist of the method:
as §1

The subject of data set [29] is NTUB1. Put plainly: Induction of ROS production in human NTUB1 cells using H2DCFDA staining at 1 mM after 24 hrs by flow cytometry analysis. The data set is classed as functional, cell-based. The gist of the method:
as §2

Data set [30] is described as follows: Cytotoxicity against human NTUB1 cells assessed as cell viability at 1 mM after 72 hrs by MTT assay relative to control. The data set is classed as functional. The note with it: NTUB1, 72 h, read-out: Activity. The essentials: as §5

`CC(O)CNCCCOc1cc(O)c2c(c1)C(=O)c1ccccc1C2=O` (configuration not stated): the results for the EC50 (in the data set on PC-3 [1]; in data set [2]) were 9.07 µM and 12 µM, respectively.

As for `CCCNCCCOc1cc(O)c2c(c1)C(=O)c1ccccc1C2=O`, the EC50 with PC-3 [1] turned out to be 14 µM; in data set [2], 18.9 µM.

On to `O=C1c2ccccc2C(=O)c2c(O)cc(OCCCN3CCCCC3)cc21`, for which the values for the EC50 (with PC-3 [1]; in data set [2]) were 28.5 µM and 32.6 µM, respectively.

With `CN1CCN(CCCOc2cc(O)c3c(c2)C(=O)c2ccccc2C3=O)CC1`, the “inhibition (INH)” value stood at 15.54% in data set [3] and 44.36% in the data set on PC-3 [4]. The EC50 was above 50 µM with PC-3 [1] and above 30 µM in data set [2].

For the compound `O=C1c2ccccc2C(=O)c2c(O)cc(OCCCNC3CCCCC3)cc21`, the EC50 with PC-3 [1] was 9.12 µM; in data set [2], 8.37 µM.

`O=C1c2ccccc2C(=O)c2c(O)cc(OCCCN3CCOCC3)cc21`: the EC50 in the data set on PC-3 [1] came to 17.7 µM; in data set [2], 20.4 µM. In the data set with NTUB1 [5], the outcome was Active.

Turning to `CN(CCO)CCCOc1cc(O)c2c(c1)C(=O)c1ccccc1C2=O`, the EC50 with PC-3 [1] was found to be 8.89 µM; in data set [2] it was 12.3 µM.

As to `O=C1c2ccccc2C(=O)c2c(O)cc(OCCCN3CCN(CCO)CC3)cc21`, the “inhibition (INH)” value in data set [6] is reported as 18.75%; with PC-3 [4], 18.54%. Moreover, the EC50 (with PC-3 [1]; in data set [2]) was above 50 µM each time.

For `CCNCCCOc1cc(O)c2c(c1)C(=O)c1ccccc1C2=O`, the entries for the “inhibition (INH)” value (in [6]; in the data set with PC-3 [4]) were 23.2% and 19.2%, respectively. For the same compound, the EC50 (in the data set on PC-3 [1]; in data set [2]) was above 50 µM in each case.

Regarding `CCNCCCOc1ccc2c(c1)C(=O)c1ccccc1C2=O`, the EC50 in the data set with PC-3 [1] was determined as 22.9 µM; in data set [2] it was 24.4 µM.

As to `O=C1c2ccccc2C(=O)c2c(O)cc(OCCCN3CCCC3)cc21`, the outcome with NTUB1 [7], in the data set with NTUB1 [11], in the data set with NTUB1 [5], with NTUB1 [16], in the data set with NTUB1 [17] and with NTUB1 [19] was Active. The outcome (in data set [23]; in the data set with NTUB1 [26]) was Active. The Activity amounted to 21.9% in data set [8]; 4.69% in data set [9]; 51.4% in data set [10]; 2.47% in data set [13]; 57.4% in data set [14]; 29.6% in [15]. Further, the Activity result in data set [18] was “Non-toxic”; in data set [21] it was 17.1%; in data set [24], 36.6%; in data set [25], 25.3%; in [27], 19.2%. Besides, the EC50 with PC-3 [1] was determined as 7.64 µM; in [2], 9.72 µM. The viability at 10 µM in data set [12] was determined as 57%. Also, the viability at 20 µM in data set [20] was 13.1%. Further, in the data set on NTUB1 [22], the result was inactive.

For `CCOC(=O)N1CCN(CCCOc2cc(O)c3c(c2)C(=O)c2ccccc2C3=O)CC1`, the EC50 in the data set on PC-3 [1] is above 30 µM; in data set [2], 50.9 µM. The result with NTUB1 [5] was Active. In addition, in the data set on PC-3 [28], the “inhibition (INH)” value worked out at 12.44%.

Turning to `CC(=O)N[C@@H](CS)C(=O)O` [ACETYLCYSTEINE], the outcome in the data set with NTUB1 [29] was inactive. Also, the viability at 1000 µM in data set [30] came to 96.3%.
